Measured values taken from ChEMBL document CHEMBL5244265 (Bioorg Med Chem, 2020).

Tests used:
Kallikrein-7 [1] = target: T1, Kallikrein-7 (Homo sapiens, UniProt P49862); assay: Inhibition of KLK7 (unknown origin)
Summary of the method: (§1)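 Fluorogenic assay with HNE (MeOSucAAPV-AMC substrate) or human KLK7 ([…] substrate). Test compounds ran as a 10-dose, 3-fold dilution series from 1 μM in duplicate, with controls tested in the same run. Activity was taken from the initial linear slope of the fluorescence increase over time. Results are mean of n = 2, expressed relative to 0.5% DMSO vehicle.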
Target sequence in this assay (P49862 whole entry): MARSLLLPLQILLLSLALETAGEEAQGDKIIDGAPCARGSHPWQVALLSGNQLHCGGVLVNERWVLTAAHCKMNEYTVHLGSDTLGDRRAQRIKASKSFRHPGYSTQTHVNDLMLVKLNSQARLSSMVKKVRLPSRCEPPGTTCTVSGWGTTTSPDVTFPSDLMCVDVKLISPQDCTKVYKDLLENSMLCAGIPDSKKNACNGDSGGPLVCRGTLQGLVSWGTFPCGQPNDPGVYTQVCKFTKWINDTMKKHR

[2] = target: T2, Neutrophil elastase (Homo sapiens) (UniProt P08246); assay: Inhibition of elastase in human neutrophil using N-(OMe-succinyl)-Ala-Ala-Pro-Val-p-nitroanilide as substrate preincubated with enzyme for 15 mins followed by substrate addition and measured every 30s for 30 mins by absorbance based analysis relative to tutuilamide A; details: time 45.0 min
T2 sequence (whole entry): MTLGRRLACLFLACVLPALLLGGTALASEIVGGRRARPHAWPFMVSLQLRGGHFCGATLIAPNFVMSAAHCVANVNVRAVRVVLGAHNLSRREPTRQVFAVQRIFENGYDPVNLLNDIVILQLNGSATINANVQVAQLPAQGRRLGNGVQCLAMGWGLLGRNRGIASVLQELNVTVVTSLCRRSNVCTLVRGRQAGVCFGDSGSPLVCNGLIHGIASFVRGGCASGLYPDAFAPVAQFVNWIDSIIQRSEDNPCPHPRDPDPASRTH
Summary of the method: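 Human neutrophil elastase, from a 100 μg/mL enzyme stock in 0.1 M Tris–0.5 M NaCl (pH 7.5), was preincubated with compound at varying doses or DMSO vehicle for 15 min at room temperature in the same buffer. The p-nitroanilide substrate was added from a 2 mM stock, and A405 was read every 30 s for 30 min. Activity was taken as the initial slope, expressed as % of the uninhibited reaction, and IC50 came from dose-response.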

Kallikrein-7 [3] = target: T1, Kallikrein-7; assay: Inhibition of human recombinant kallikrein 7 (23 to 252 residues) using MCA-RPKPVE-Nval-WRK(Dnp)-NH2 as substrate by fluorescence based analysis relative to tutuilamide A; summary of the method: as §1
Target sequence in this assay (P49862 30-253 limits assumed): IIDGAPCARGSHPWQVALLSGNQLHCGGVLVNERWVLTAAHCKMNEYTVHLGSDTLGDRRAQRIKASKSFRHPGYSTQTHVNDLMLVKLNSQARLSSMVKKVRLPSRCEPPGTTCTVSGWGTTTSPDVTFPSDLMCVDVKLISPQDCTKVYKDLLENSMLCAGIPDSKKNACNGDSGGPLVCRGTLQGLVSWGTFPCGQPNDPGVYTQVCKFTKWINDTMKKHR

Kallikrein-7 [4] = target: T1, Kallikrein-7; assay: Inhibition of human recombinant kallikrein 7 (23 to 252 residues) using MCA-RPKPVE-Nval-WRK(Dnp)-NH2 as substrate by fluorescence based analysis; summary of the method: as §1
Target sequence in this assay (P49862 whole entry): as the sequence (P49862 whole entry) above

[5] = Inhibition of chymotrypsin in bovine pancreas using Suc-AAPF-AMC as substrate by fluorescence based analysis; format: tissue-based, Bos taurus
Summary of the method: (§2)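 Each enzyme was read as a time course of rising fluorescence from cleavage of its AMC-labelled peptide substrate. The initial linear slope (signal/min) was analysed. Non-human sources: chymotrypsin from bovine pancreas, proteinase A from B. licheniformis, proteinase K from T. album limber.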

Neutrophil elastase [6] = target: T3, Neutrophil elastase (Homo sapiens, UniProt P08246); assay: Inhibition of elastase in human neutrophil using N-(OMe-succinyl)-Ala-Ala-Pro-Val-p-nitroanilide as substrate preincubated with enzyme for 15 mins followed by substrate addition and measured every 30s for 30 mins by absorbance based analysis
T3 sequence (P08246 whole entry): T2 sequence (whole entry)
Summary of the method: (§3)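 HNE stock at 100 μg/mL and substrate stock at 2 mM, both in 0.1 M Tris–0.5 M NaCl pH 7.5. Compound or DMSO was preincubated with enzyme in the same buffer for 15 min at room temperature, then substrate was added. A405 was read every 30 s for 30 min. Activity was taken from the initial slope as a percentage of the uninhibited reaction.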

Kallikrein-7 [7] = target: T1, Kallikrein-7; assay: Inhibition of human recombinant kallikrein 7 (23 to 252 residues) using MCA-RPKPVE-Nval-WRK(Dnp)-NH2 as substrate by fluorescence based analysis relative to gabexate mesylate; summary of the method: as §1
Target sequence in this assay (P49862 30-253 limits assumed): as the sequence (P49862 30-253 limits assumed) above

[8] = Inhibition of porcine pancreatic elastase; design: species or system Sus scrofa
[9] = Inhibition of Tritirachium album limber Proteinase K using H-D-CHA -Ala-Arg-AMC.2AcOH as substrate by fluorescence based analysis; design: species or system Parengyodontium album; summary of the method: as §2
[10] = target: T2, Neutrophil elastase (Homo sapiens); assay: Inhibition of elastase in human neutrophil using N-(OMe-succinyl)-Ala-Ala-Pro-Val-p-nitroanilide as substrate preincubated with enzyme for 15 mins followed by substrate addition and measured every 30s for 30 mins by absorbance based analysis relative to symplostatin 5; details: time 45.0 min; summary of the method: as §3
[11] = target: T2, Neutrophil elastase (Homo sapiens); assay: Inhibition of elastase in human neutrophil using MeOSuc-AAPV-AMC as substrate by fluorescence based analysis relative to sivelestat; format: cell-based; summary of the method: as §1
[12] = Selectivity ratio of IC50 for chymotrypsin in bovine pancreas to IC50 for human neutrophil elastase
Neutrophil elastase [13] = target: T3, Neutrophil elastase; assay: Inhibition of elastase in human neutrophil using MeOSuc-AAPV-AMC as substrate by fluorescence based analysis; format: cell-based; summary of the method: as §1
Bacillus licheniformis = assay: Inhibition of Bacillus licheniformis Proteinase A using Z-GPR-AMC as substrate by fluorescence based analysis relative to leupeptin; summary of the method: as §2
[14] = target: T2, Neutrophil elastase (Homo sapiens); assay: Inhibition of elastase in human neutrophil using N-(OMe-succinyl)-Ala-Ala-Pro-Val-p-nitroanilide as substrate preincubated with enzyme for 15 mins followed by substrate addition and measured every 30s for 30 mins by absorbance based analysis relative to sivelestat; details: time 45.0 min; summary of the method: as §3
[15] = Inhibition of Bacillus licheniformis Proteinase A using Z-GPR-AMC as substrate by fluorescence based analysis; summary of the method: as §2
Parengyodontium album = assay: Inhibition of Tritirachium album limber Proteinase K using H-D-CHA -Ala-Arg-AMC.2AcOH as substrate by fluorescence based analysis relative to proteinase K inhibitor; summary of the method: as §2

**Q.** For `CC[C@@H](C)[C@H]1C(=O)N(C)[C@@H](Cc2ccc(O)cc2)C(=O)N[C@H]([C@H](C)CC)C(=O)O[C@H](C)[C@H](NC(=O)[C@H](CCC(N)=O)NC(=O)C(C)C)C(=O)N[C@@H](CC(C)C)C(=O)N[C@H]2CC[C@@H](O)N1C2=O`, which IC50 (Kallikrein-7 [1]) is on record?
**A.** 1 nM

**Q.** For `C/C=C1\NC(=O)[C@@H](NC(=O)[C@H](CCC(N)=O)NC(=O)CCCCC)[C@@H](C)OC(=O)[C@H](C(C)C)NC(=O)[C@H](Cc2ccc(O)cc2)N(C)C(=O)[C@H](Cc2ccccc2)N2C(=O)[C@H](CC[C@H]2O)NC1=O` [LYNGBYASTATIN 7], which fold change (FC) [2] is on record?
**A.** 1.5

**Q.** And the fold change (FC) (Kallikrein-7 [3])?
**A.** 1.6

**Q.** And the IC50 (Kallikrein-7 [4])?
**A.** 3.1 nM

**Q.** Which IC50 [5] does the source give for `C/C=C1\NC(=O)[C@@H](NC(=O)[C@@H](NC(=O)[C@H](C)NC(=O)C/C(C)=C/Cl)[C@@H](C)CC)[C@@H](C)OC(=O)[C@H](C(C)C)NC(=O)[C@H](Cc2ccc(O)cc2)N(C)C(=O)[C@H](Cc2ccccc2)N2C(=O)[C@H](CC[C@H]2O)NC1=O` here?
**A.** 97.4 nM

**Q.** What about the IC50 (Neutrophil elastase [6]) of the same compound?
**A.** 44 nM

**Q.** What about the fold change (FC) (Kallikrein-7 [7]) of the same compound?
**A.** 5680

**Q.** What about the IC50 [8] of the same compound?
**A.** 1.2 nM

**Q.** And the IC50 [9]?
**A.** 12.3 nM

**Q.** And the fold change (FC) [10]?
**A.** 2.1

**Q.** What about the fold change (FC) [11] of the same compound?
**A.** 5

**Q.** And the Ratio IC50 [12]?
**A.** 100

**Q.** And the IC50 (Neutrophil elastase [13])?
**A.** 0.73 nM

**Q.** And the fold change (FC) (Bacillus licheniformis)?
**A.** 4000

**Q.** And the fold change (FC) [14]?
**A.** 2.9

**Q.** What about the IC50 [15] of the same compound?
**A.** 31.3 nM

**Q.** And the IC50 (Kallikrein-7 [4])?
**A.** 5 nM

**Q.** And the fold change (FC) (Parengyodontium album)?
**A.** 15

**Q.** For `CC(=O)N[C@@H](CC(C)C)C(=O)N[C@@H](CC(C)C)C(=O)N[C@H](C=O)CCCNC(=N)N` [LEUPEPTIN], which IC50 [15] is on record?
**A.** 129000 nM

**Q.** For `CCOC(=O)c1ccc(OC(=O)CCCCCNC(=N)N)cc1`, which IC50 (Kallikrein-7 [4]) is on record?
**A.** 28400 nM

**Q.** For `CC[C@H](C)[C@@H]1NC(=O)[C@H](Cc2ccc(OCc3ccn(C)n3)cc2)N(C)C(=O)[C@H]([C@@H](C)CC)N2C(=O)[C@H](CC[C@H]2O)NC(=O)[C@H](CC(C)C)NC(=O)[C@@H](NC(=O)[C@H](CCC(N)=O)NC(=O)C(C)C)[C@@H](C)OC1=O`, which IC50 (Kallikrein-7 [1]) is on record?
**A.** 0.2 nM
